Data: ChEMBL document CHEMBL1126124, “3-Phenyl-4-hydroxyquinolin-2(1H)-ones: potent and selective antagonists at the strychnine-insensitive glycine site on the N-methyl-D-aspartate receptor complex” (J Med Chem, 1992)

Columns and labels:
[1] = molecular target: T1, Glutamate receptor ionotropic, NMDA 1 (Rattus norvegicus, UniProt P35439); assay: Inhibition of [3H]-MK-801 binding to a N-methyl-D-aspartic acid(NMDA) receptor in glycine-sensitive rat cortical membranes.; type: cell membranes, Membrane
[2] = molecular target: T1, Glutamate receptor ionotropic, NMDA 1; assay: Ability to displace strychnine-insensitive [3H]glycine binding to rat cortical membranes.
Procedure, shortened: (§1)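 Rat cortical membranes were prepared by a freeze/thaw Triton extraction. Incubation used [³H]glycine with 25 μg membrane fragments on ice for 1 h, ended by rapid filtration through GF/B filters. Nonspecific binding was defined with 100 μM D-serine.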

Glutamate NMDA receptor [3] = assay: Ability to displace strychnine-insensitive [3H]glycine binding to N-methyl-D-aspartate glutamate receptor of rat cortical membranes.; procedure, shortened: as §1
Glutamate NMDA receptor [4] = assay: Inhibition of [3H]MK-801 binding to a N-methyl-D-aspartate glutamate receptor in glycine-sensitive rat cortical membranes.; type: cell membranes, Membrane
Procedure, shortened: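 Well-washed rat cortical membranes were given an added freeze/thaw step. [³H]MK-801 (2.5 nM) binding was run with 1 μM glutamate and 0.2 μM glycine for 2 h at 27 °C, then stopped by filtration. Nonspecific binding was defined with 0.5 μM MK-801. Values are IC50.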

IC50 [1] | Ki [2] | Ki (Glutamate NMDA receptor [3]) | IC50 (Glutamate NMDA receptor [4]) | Compound
550 nM | 300 nM |  |  | Cc1ccc(-c2c(O)nc3cc(Cl)cc(Cl)c3c2O)cc1
 |  | 57 nM | 220 nM | Oc1nc2cc(Cl)cc(Cl)c2c(O)c1-c1ccccc1
 |  | 67 nM | 1230 nM | COc1ccc(-c2c(O)nc3cc(Cl)cc(Cl)c3c2O)cc1
 |  | 13 nM | 110 nM | Oc1ccc(-c2c(O)nc3cc(Cl)cc(Cl)c3c2O)cc1
210 nM | 18 nM |  |  | Nc1ccc(-c2c(O)nc3cc(Cl)cc(Cl)c3c2O)cc1

The remaining lines, values behind:

Compound | IC50 [1] | Ki [2] | Ki (Glutamate NMDA receptor [3]) | IC50 (Glutamate NMDA receptor [4])
O=c1[nH]c2ccccc2c(O)c1-c1ccccc1 | 7290 nM |  |  | 
O=C(O)c1cc(O)c2c(Cl)cc(Cl)cc2n1 | 860 nM | 40 nM |  | 
O=c1[nH]c2cc(Cl)cc(Cl)c2c(O)c1-c1ccc([N+](=O)[O-])cc1 |  | 860 nM |  | 
